Assay results: article PMC5613202 (CPT: Pharmacometrics & Systems Pharmacology, 2017)
Where a SMILES comes first, the peptide text is derived from it. Bridges are numbered along the chain shown (N, C = ends). [ ]: non-standard residue; d: D form. 2Nal = N[C@@H](Cc1ccc2ccccc2c1)C(=O)O; Lys(iPr) = CC(C)NCCCC[C@H](N)C(=O)O

What was measured:
[1] = format: in vivo, human
How it was run: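 The analysis used 767 plasma samples from 147 patients given once-daily s.c. doses. Concentrations were measured by validated LC-MS/MS (LLOQ 0.2, ULOQ 100 ng/mL). The data were fitted with a two-compartment nonlinear mixed-effects model with first-order absorption and dose-dependent clearance. Exponential interindividual variability was used, with allometric body-weight scaling to an 80.1-kg subject. The model was built on rich dose-escalation data, then refined with sparse data. Absorption rate was later fixed at 10 h-1.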

blood CD34+ cell counts = format: in vivo, human; details: patients
How it was run: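 Pooled data from three open-label trials of once-daily s.c. peptide antagonist. In the dose-escalation trial, patients received 1–30 mg/day, or 2.5 or 20 mg/day, for 28-day cycles with rich sampling. The other two trials gave 20 mg/day with standard-of-care chemotherapy or sunitinib and used sparse sampling. CD34+ counts were measured by flow cytometry. The model was a precursor model with reversible precursor–central transfer and concentration-driven stimulation of mobilisation (Smax, SC50).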

Antidrug antibody = assay: Antidrug antibody; parameters: species or system human; details: all patients included in the analysis datasets
How it was run: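 Serum was sampled repeatedly before and after starting once-daily s.c. dosing. Qualitative direct ELISA: the test compound was immobilised on the plate to capture antibodies, which were detected with HRP-conjugated goat anti-human IgG, IgM and IgA and a tetramethylbenzidine substrate. Pooled normal human serum served as negative control. Serum from hyperimmunised cynomolgus monkeys, at various dilutions, served as positive control.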

CXCR4 = details: cited from earlier work
[2] = system: CXCL12/CXCR4-mediated chemotaxis; details: in vitro; cited from earlier work
[3] = system: leukocytes and hematopoietic progenitors; details: rodent and primate models; cited from earlier work
MDA‐MB‐231 breast cancer = MDA‐MB‐231 breast cancer metastatic xenograft model; cited from earlier work
cytochromes = details: preclinical evaluations, no reference given; cited from earlier work
[4] = rats, excretion studies, no reference given; cited from earlier work
[5] = population PK typical value, s.c.

- TVKA, estimates of typical first‐order absorption rate when estimated ([1]; high and poorly estimated, before fixing, s.c.): > 40 h⁻¹
- TVV2/F, typical apparent central volume of distribution ([1]; population PK typical value, 80.1-kg subject, s.c.): 35.0 L
- TVCLmin/F, typical minimum apparent elimination clearance ([1]; population PK typical value, 80.1-kg subject, s.c. once daily, 147 patients): 4.75 L/h
- TVQ/F, typical apparent distribution clearance [1, 5]: 3.74 L/h
- TVV3/F, typical apparent peripheral volume of distribution [1, 5]: 21.9 L
- EC50 (blood CD34+ cell counts; read-out: SC50, LY2510924 concentration at which half of the maximum stimulatory effect is achieved, conversion of 6.87 ng/mL, plasma concentration): 5.78 nM
- patients who developed ADA (Antidrug antibody): None
Compound: CC(C)NCCCC[C@H](NC(=O)[C@H]1CCC(=O)N[C@@H](Cc2ccccc2)C(=O)N[C@@H](Cc2ccc(O)cc2)C(=O)N[C@@H](CCCCNC(C)C)C(=O)N[C@H](CCCNC(=N)N)C(=O)N[C@@H](Cc2ccc3ccccc3c2)C(=O)NCC(=O)N1)C(N)=O [LY2510924] (FY[Lys(iPr)][dR][2Nal]G[dE][Lys(iPr)]-NH2; lactam N-7)
- bV, typical allometric exponent specific to central volume ([1]; population PK, body weight scaling relative to 80.1 kg): 0.948
- SC50, LY2510924 concentration at which half of the maximum stimulatory effect is achieved (blood CD34+ cell counts; PK/PD model typical value, plasma concentration): 6.87 ng/mL
- Smax, maximum stimulatory effect of LY2510924 on CD34+ cell mobilization (blood CD34+ cell counts; PK/PD model typical value, s.c. once daily): 13.1
- CXCR4 agonist properties (CXCR4): does not exhibit any CXCR4 agonist properties
- value observed in chemotaxis inhibition assays [2]: 0.26 nM
- mobilization of leukocytes and hematopoietic progenitors to the blood stream [3]: dose‐ and time‐dependent mobilization
- effect on tumor metastasis (MDA‐MB‐231 breast cancer): inhibit tumor metastasis
- substrate, inhibitor or inducer of cytochromes (cytochromes): not a substrate, an inhibitor, or an inducer of cytochromes
- dose recovered as parent drug in urine [4]: < 40%
